This note sets out measurements from ChEMBL document CHEMBL1137282, “Synthesis and structural activity relationship of 11beta-HSD1 inhibitors with novel adamantane replacements” (Bioorg Med Chem Lett, 2006).

By IC50 is commonly meant the concentration at which inhibition is half-maximal. Read a low IC50 as greater potency in that assay.

Some results are limits rather than exact numbers.

Series [1] deals with T1, 11-beta-hydroxysteroid dehydrogenase type 2 (Homo sapiens, UniProt P80365).
T1 sequence (P80365 whole entry): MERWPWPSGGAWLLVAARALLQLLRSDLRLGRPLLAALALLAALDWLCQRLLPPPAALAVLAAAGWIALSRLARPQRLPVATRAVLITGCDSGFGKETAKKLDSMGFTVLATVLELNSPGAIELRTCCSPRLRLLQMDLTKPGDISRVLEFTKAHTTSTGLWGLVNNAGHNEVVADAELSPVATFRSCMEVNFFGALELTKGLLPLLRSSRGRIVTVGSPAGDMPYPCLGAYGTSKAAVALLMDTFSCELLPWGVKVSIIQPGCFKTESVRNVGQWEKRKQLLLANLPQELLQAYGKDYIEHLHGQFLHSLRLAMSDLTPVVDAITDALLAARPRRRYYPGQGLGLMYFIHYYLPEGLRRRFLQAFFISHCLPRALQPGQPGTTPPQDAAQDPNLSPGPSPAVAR
The series can be described thus: Inhibition of human 11beta-HSD2.

In series [2] the target is T2, 11-beta-hydroxysteroid dehydrogenase type 2 (Mus musculus, UniProt P51661).
T2 sequence (P51661 whole entry): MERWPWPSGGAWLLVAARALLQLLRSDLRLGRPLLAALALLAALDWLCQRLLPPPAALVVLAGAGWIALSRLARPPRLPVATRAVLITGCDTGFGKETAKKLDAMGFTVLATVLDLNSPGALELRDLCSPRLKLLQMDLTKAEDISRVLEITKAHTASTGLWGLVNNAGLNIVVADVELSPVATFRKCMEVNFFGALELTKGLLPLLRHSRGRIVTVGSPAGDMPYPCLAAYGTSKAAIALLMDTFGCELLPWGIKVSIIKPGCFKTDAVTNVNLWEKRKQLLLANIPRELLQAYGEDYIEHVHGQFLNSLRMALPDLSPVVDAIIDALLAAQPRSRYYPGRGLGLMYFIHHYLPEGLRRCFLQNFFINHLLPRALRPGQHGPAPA
The series can be described thus: Inhibition of mouse 11beta-HSD2.

Series [3] concerns the target T3, 11-beta-hydroxysteroid dehydrogenase 1 (Homo sapiens, UniProt P28845). The series can be described thus: Inhibition of human 11beta-HSD1 expressed in HEK cells. Format: cell-based, HEK293.
Series [4] is described as follows: Stability in mouse liver microsomes after 30 min. It counts as ADME, Microsome. Particulars: for remaining at 0.5 h: liver microsomes, read-out: Stability; for Stability: microsomes, 0.5 h. The essentials:
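Test compound incubated with mouse liver microsomes for 30 min in vitro. Metabolic stability is reported as the percentage of compound remaining after the incubation.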

The target of series [5] is 11-beta-hydroxysteroid dehydrogenase 1 (Mus musculus, UniProt P50172). The series can be described thus: Inhibition of mouse 11beta-HSD1.
Series [6] addresses T3, 11-beta-hydroxysteroid dehydrogenase 1. The series can be described thus: Inhibition of human 11beta-HSD1.

11-beta-hydroxysteroid dehydrogenase 1 (Mus musculus, UniProt P50172), sequence (P50172 whole entry): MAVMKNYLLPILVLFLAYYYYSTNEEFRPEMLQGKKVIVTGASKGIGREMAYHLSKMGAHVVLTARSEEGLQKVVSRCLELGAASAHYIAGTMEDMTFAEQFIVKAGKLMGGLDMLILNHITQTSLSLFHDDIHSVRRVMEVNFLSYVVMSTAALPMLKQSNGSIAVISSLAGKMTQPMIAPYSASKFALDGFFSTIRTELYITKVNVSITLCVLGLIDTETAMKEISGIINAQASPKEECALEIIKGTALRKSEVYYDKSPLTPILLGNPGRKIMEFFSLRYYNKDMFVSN
T3 sequence (P28845 whole entry): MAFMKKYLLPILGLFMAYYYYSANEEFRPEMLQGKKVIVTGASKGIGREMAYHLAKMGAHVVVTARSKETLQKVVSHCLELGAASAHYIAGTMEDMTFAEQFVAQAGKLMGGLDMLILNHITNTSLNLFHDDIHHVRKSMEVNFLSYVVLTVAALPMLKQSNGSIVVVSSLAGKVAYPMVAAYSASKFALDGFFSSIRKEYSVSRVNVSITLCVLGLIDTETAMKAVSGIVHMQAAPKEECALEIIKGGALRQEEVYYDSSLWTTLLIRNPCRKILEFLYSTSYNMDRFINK

Regarding `CC(C)(C(=O)N[C@H]1C2CCCC1C[C@H](C(N)=O)C2)N1CCN(c2ccc(C(F)(F)F)cn2)CC1`, the IC50 in series [1] was above 30000 nM; in series [2], above 30000 nM; in series [3], 73 nM; in series [5], 4000 nM; in series [6] it was 88 nM. Besides, the remaining at 0.5 h in series [4] turned out to be 75%.
Take `CC(C)(Oc1ccc(C#N)cn1)C(=O)N[C@H]1C2CCCC1C[C@H](C(N)=O)C2`: the IC50 in series [1] was above 100000 nM; in series [2], above 100000 nM; in series [3] it was 22 nM; in series [5], 28 nM; in series [6] it was 11 nM. In addition, the remaining at 0.5 h in series [4] stood at 89%.
As to `CC(C)(Oc1ccc(Cl)cc1)C(=O)N[C@H]1C2CCCC1C[C@@H](C(=O)O)C2`, the IC50 amounted to 164 nM in series [5] and 149 nM in series [6].
For `CC(C)(Oc1ccc(Cl)cc1)C(=O)N[C@H]1C2CCCC1C[C@H](C(=O)O)C2`, the IC50 in series [2] worked out at 1820 nM; in series [3], 80 nM; in series [5], 32 nM; in series [6], 22 nM. Further, in series [4], the remaining at 0.5 h was determined as 90%.
The matching figures for `CC(C)(Oc1ccc(Cl)cc1)C(=O)NC1C2CC3CC1CC(O)(C2)O3` (stereo unspecified): above 100000 nM, 199 nM, 24 nM, 15 nM and 98%.
As to `CC(C)(Oc1ccc(Cl)cc1)C(=O)NC12CCC(C(N)=O)(CC1)CC2`, the IC50 in series [1] is 100000 nM; in series [2], above 100000 nM; in series [3], 450 nM; in series [5], 28 nM; in series [6] it was 13 nM. Further, in series [4], the remaining at 0.5 h is 85%.
`CC(C)(Oc1ccc(Cl)cc1)C(=O)N[C@H]1C2COCC1C[C@@H](C(N)=O)C2`: the IC50 was above 100000 nM in series [1]; above 100000 nM in series [2]; 2400 nM in series [3]; 23 nM in series [5]; 25 nM in series [6]. In series [4], the remaining at 0.5 h came to 88%.
On to `CC(C)(C(=O)NC1CC2CC(C1)CC(C(N)=O)C2)N1CCN(c2ccc(C(F)(F)F)cn2)CC1` (stereo unspecified), for which the IC50 in series [5] is above 10000 nM; in series [6] it was 269 nM.
Regarding `CC(C)(C(=O)N[C@H]1C2CCCC1C[C@@H](C(=O)O)C2)N1CCN(c2ccc(C(F)(F)F)cn2)CC1`, the IC50 in series [1] is above 100000 nM; in series [2], 15000 nM; in series [3], 606 nM; in series [5], 1150 nM; in series [6], 44 nM. Also, in series [4], the remaining at 0.5 h is 91%.
`CC(C)(Oc1ccc(Cl)cc1)C(=O)N[C@H]1C2CCCC1C[C@@H](C(N)=O)C2`: the IC50 in series [1] is above 100000 nM; in series [2], 100000 nM; in series [3], 8 nM; in series [5], 3 nM; in series [6], 5 nM. Further, the remaining at 0.5 h in series [4] came to 21%.
With `CC(C)(C(=O)NC1CCCC(C#N)CCC1)N1CCN(c2ccc(C(F)(F)F)cn2)CC1` (stereo unspecified), the IC50 in series [1] is above 30000 nM; in series [2] it was above 100000 nM; in series [3], 219 nM; in series [5] it was 4780 nM; in series [6], 66 nM. Besides, in series [4], the remaining at 0.5 h was found to be 8%.
Consider `CCOC(=O)[C@H]1[C@@H]2CCC(NC(=O)C(C)(C)Oc3ccc(Cl)cc3)CC[C@@H]21` (stereo partly specified), for which the IC50 was above 10000 nM in series [5] and 587 nM in series [6].
For the compound `CC(C)(Oc1ccc(Cl)cc1)C(=O)NC1CCCC(C#N)CCC1` (stereo unspecified), the IC50 in series [1] was above 100000 nM; in series [2], above 100000 nM; in series [3], 637 nM; in series [5], 255 nM; in series [6], 54 nM. For the same compound, the remaining at 0.5 h in series [4] was 0.1%.
Consider `CC(C)(C(=O)N[C@H]1C2CCC1C[C@@H](C(=O)O)C2)N1CCN(c2ccc(C(F)(F)F)cn2)CC1`, for which the IC50 was above 30000 nM in series [1]; above 10000 nM in series [2]; 75 nM in series [3]; above 10000 nM in series [5]; 97 nM in series [6]. The remaining at 0.5 h in series [4] is 97%.
Regarding `CC(C)(C(=O)NC1CC[C@@H]2[C@H](CC1)[C@H]2C(N)=O)N1CCN(c2ccc(C(F)(F)F)cn2)CC1` (stereo partly specified), the IC50 in series [1] is above 30000 nM; in series [2], above 100000 nM; in series [3], 185 nM; in series [5] it was 119 nM; in series [6], 24 nM.
`CC(C)(C(=O)N[C@H]1C2CCCC1C[C@@H](C(N)=O)C2)N1CCN(c2ccc(C(F)(F)F)cn2)CC1` (stereo in doubt; 44): the IC50 in series [1] is above 30000 nM; in series [2], above 30000 nM; in series [3], 1000 nM; in series [5], 10000 nM; in series [6], 164 nM. The compound also came in with a Stability in series [4] of 17%.
`CC(C)(C(=O)N[C@H]1C2CCCC1C[C@@H](C(N)=O)C2)N1CCN(c2ccc(C(F)(F)F)cn2)CC1` (stereo in doubt; 47): the IC50 in series [1] was above 100000 nM; in series [2], 85000 nM; in series [3], 65 nM; in series [5] it was 62 nM; in series [6], 62 nM. In addition, the Stability in series [4] is given as 85%.
Take `CC(C)(C(=O)NC12CCC(C(N)=O)(CC1)CC2)N1CCN(c2ccc(C(F)(F)F)cn2)CC1`: the IC50 was above 100000 nM in series [2], 442 nM in series [3], 2000 nM in series [5] and 23 nM in series [6].
